Laboratory results taken from ChEMBL document CHEMBL1133188, “Discovery of novel, potent, and selective small-molecule CCR5 antagonists as anti-HIV-1 agents: synthesis and biological evaluation of anilide derivatives with a quaternary ammonium moiety” (J Med Chem, 2000).

Legend:
[1] = target: C-C chemokine receptor type 5 (Homo sapiens, UniProt P51681); experiment: Inhibitory effect on Chemokine binding to C-C chemokine receptor type 5 using [125I]RANTES
Summary of the method: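 CHO/CCR5 cells (5 × 10⁴ cells/100 μL) cultured 24 h at 37 °C, then medium replaced with Ham's F-12 binding buffer containing 20 mM Hepes and 0.5% BSA, pH 7.2. Binding with [125I]RANTES (2000 Ci/mmol) plus graded compound concentrations, room temperature, 40 min. Free ligand removed by washing with cold PBS; cell-bound radioactivity counted. IC50 = 50% inhibition of binding; means of duplicate separate experiments (one compound triplicate).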

[2] = target: T1, C-C chemokine receptor type 3 (Homo sapiens, UniProt P51677); experiment: Inhibitory effect on the binding of [125I]- eotaxin to C-C chemokine receptor type 3- expressing CHO cells; format: cell-based
T1 sequence (P51677 whole entry): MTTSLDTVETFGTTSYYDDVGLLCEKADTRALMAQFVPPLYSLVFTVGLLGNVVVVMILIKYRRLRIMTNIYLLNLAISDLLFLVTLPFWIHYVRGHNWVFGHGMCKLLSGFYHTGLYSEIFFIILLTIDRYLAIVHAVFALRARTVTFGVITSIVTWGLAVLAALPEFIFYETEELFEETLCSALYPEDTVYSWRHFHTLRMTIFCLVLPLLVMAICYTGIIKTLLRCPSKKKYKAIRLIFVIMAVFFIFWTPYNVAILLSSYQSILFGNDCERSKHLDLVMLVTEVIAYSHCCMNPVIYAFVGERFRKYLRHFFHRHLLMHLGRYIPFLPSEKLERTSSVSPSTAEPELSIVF
Summary of the method: (§1)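 Whole-cell radioligand binding on CHO cells expressing CCR1 ([125I]RANTES), CCR3 ([125I]eotaxin) or CCR4 ([125I]TARC). Cells were seeded and cultured 24 h at 37 °C. Binding ran in Ham's F-12 with 20 mM Hepes and 0.5% BSA, pH 7.2, at room temperature for 40 min with graded compound. After a cold-PBS wash, cell-bound radioactivity was counted. Means ± SEM of ≥3 separate experiments.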

[3] = Inhibitory effects on HIV-1 (Ba-L) replication was evaluated in MAGI-CCR5 cells; format: functional, cell-based; conditions: Homo sapiens
[4] = target: C-C chemokine receptor type 2 (Homo sapiens, UniProt P41597); experiment: Inhibitory effect on the binding of [125I]- MCP-1 to C-C chemokine receptor type 2-expressing CHO cells; format: cell-based
Sequence of C-C chemokine receptor type 2 (P41597 whole entry): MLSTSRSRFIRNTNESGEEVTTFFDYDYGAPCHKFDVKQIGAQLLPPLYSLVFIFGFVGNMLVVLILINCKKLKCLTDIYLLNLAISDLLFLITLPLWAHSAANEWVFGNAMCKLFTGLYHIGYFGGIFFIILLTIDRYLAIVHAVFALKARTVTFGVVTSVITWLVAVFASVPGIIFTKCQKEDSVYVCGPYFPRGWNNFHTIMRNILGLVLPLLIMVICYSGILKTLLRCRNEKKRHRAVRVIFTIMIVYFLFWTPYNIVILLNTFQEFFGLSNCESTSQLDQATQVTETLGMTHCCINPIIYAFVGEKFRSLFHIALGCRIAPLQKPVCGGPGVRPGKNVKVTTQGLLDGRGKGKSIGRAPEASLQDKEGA
Summary of the method: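 CCR2b-expressing CHO cells (5 × 10⁴ cells/100 μL) cultured 24 h at 37 °C. Medium replaced with binding buffer: Ham's F-12, 20 mM Hepes, 0.5% BSA, pH 7.2. [125I]MCP-1 binding run at room temperature for 40 min with graded test-compound concentrations. Free ligand washed off with cold PBS; cell-associated radioactivity counted by scintillation.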

[5] = target: T2, C-C chemokine receptor type 4 (Homo sapiens, UniProt P51679); experiment: Inhibitory effect on the binding of [125I]TARC to C-C chemokine receptor type 4-expressing CHO cells; format: cell-based; summary of the method: as §1
T2 sequence (P51679 whole entry): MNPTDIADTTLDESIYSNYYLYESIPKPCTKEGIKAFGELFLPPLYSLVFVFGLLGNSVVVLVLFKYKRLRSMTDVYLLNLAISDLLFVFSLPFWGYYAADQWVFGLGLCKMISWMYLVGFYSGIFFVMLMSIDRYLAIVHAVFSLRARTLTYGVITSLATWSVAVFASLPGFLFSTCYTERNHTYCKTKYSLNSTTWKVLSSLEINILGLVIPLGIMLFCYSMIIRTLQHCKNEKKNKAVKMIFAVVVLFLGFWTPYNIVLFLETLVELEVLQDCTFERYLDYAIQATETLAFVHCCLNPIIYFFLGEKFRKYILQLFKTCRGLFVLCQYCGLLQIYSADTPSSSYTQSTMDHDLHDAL

[6] = system: Human immunodeficiency virus 1; experiment: Inhibitory effects on HIV-1 (Ba-L) replication was evaluated in PBMCs; format: functional, organism-based
[7] = target: T3, C-C chemokine receptor type 1 (Homo sapiens, UniProt P32246); experiment: Inhibitory effect on the binding of [125I]RANTES to C-C chemokine receptor type 1-expressing CHO cells; format: cell-based; summary of the method: as §1
T3 sequence (P32246 whole entry): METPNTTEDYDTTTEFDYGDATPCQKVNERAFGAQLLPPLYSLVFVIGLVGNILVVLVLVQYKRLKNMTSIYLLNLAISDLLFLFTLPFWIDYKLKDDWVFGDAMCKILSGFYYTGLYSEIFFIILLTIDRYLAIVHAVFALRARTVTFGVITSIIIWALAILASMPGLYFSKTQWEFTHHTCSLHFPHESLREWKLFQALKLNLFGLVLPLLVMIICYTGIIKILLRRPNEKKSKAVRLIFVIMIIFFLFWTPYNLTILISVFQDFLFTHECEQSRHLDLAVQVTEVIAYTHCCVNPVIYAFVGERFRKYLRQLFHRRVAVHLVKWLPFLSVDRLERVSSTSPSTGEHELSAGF

Sequence of C-C chemokine receptor type 5 (P51681 whole entry): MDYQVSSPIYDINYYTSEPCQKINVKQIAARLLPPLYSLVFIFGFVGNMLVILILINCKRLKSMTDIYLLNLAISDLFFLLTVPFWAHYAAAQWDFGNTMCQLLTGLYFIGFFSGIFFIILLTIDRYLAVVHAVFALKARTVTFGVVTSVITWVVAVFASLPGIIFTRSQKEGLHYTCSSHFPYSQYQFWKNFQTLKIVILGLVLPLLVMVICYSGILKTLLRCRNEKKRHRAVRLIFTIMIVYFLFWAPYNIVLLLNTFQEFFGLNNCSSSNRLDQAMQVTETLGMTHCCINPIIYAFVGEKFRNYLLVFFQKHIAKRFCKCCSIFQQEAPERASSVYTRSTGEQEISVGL

SMILES | IC50 [1] [nM] | other results
C[N+]1(Cc2ccc(NC(=O)C3=Cc4cc(-c5ccccc5)ccc4CC3)cc2)CCCCCC1 | 380 | 
CCC(CC)[N+](C)(C)Cc1ccc(NC(=O)C2=Cc3cc(-c4ccc(C)cc4)ccc3OCC2)cc1 | 3.3 | 
C[N+]1(Cc2ccc(NC(=O)C3=Cc4cc(-c5ccccc5)ccc4CC3)cc2)CCOCC1 | 1200 | 
C[N+]1(CCc2ccc(NC(=O)C3=Cc4cc(-c5ccccc5)ccc4CC3)cc2)CCCCC1 | 1100 | 
Cc1ccc(-c2ccc3c(c2)C=C(C(=O)Nc2ccc(C[N+]4(C)CCCCC4)cc2)CO3)cc1 | 660 | 
Cc1ccc(-c2ccc3c(c2)C=C(C(=O)Nc2ccc(C[N+](C)(C)C4CCSCC4)cc2)CCO3)cc1 | 3.1 | 
Cc1ccc(-c2ccc3c(c2)C=C(C(=O)Nc2ccc(C[N+]4(C)CCCCC4)cc2)CC3)cc1 | 240 | 
Cc1ccc(-c2ccc3c(c2)C=C(C(=O)Nc2ccc(C[N+](C)(C)C4CCOCC4)cc2)CCC3)cc1 [listing 1 of 2 here] | 1.8 | 
Cc1ccc(-c2ccc3c(c2)C=C(C(=O)Nc2ccc(C[N+]4(C)CCCCC4)cc2)CCC3)cc1 | 25 | 
CCOc1ccc(-c2ccc3c(c2)C=C(C(=O)Nc2ccc(C[N+](C)(C)C4CCOCC4)cc2)CCO3)cc1 | 1.8 | 
Cc1cccc[n+]1Cc1ccc(NC(=O)C2=Cc3cc(-c4ccccc4)ccc3CC2)cc1 | 3200 | 
C[N+]1(Cc2ccc(NC(=O)C3=Cc4cc(-c5ccccc5)ccc4CC3)cc2)CCCCC1 | 390 | 
C[N+](C)(Cc1ccc(NC(=O)C2=Cc3cc(-c4ccc(C(F)(F)F)cc4)ccc3OCC2)cc1)C1CCOCC1 | 1.5 | 
Cc1ccc(-c2cccc(/C=C/C(=O)Nc3ccc(C[N+]4(C)CCCCC4)cc3)c2)cc1 | 570 | 
Cc1ccc(-c2ccc3c(c2)C=C(C(=O)Nc2ccc(CC[N+]4(C)CCCCC4)cc2)CCO3)cc1 | 110 | 
Cc1ccc(-c2ccc3c(c2)C=C(C(=O)Nc2ccc(C[N+](C)(C)CCCO)cc2)CCO3)cc1 | 6.8 | 
CCCC[P+](CCCC)(CCCC)Cc1ccc(NC(=O)/C=C/c2cccc(-c3ccc(C)cc3)c2)cc1 | 620 | 
Cc1ccc(-c2ccc3c(c2)C=C(C(=O)Nc2ccc(C[N+](C)(C)C4CCOCC4)cc2)CCO3)cc1 | 1.4 | 
C[N+]1(Cc2ccc(NC(=O)C3=Cc4cc(-c5ccccc5)ccc4CC3)cc2)CCCC1 | 430 | 
CC[N+](CC)(CC)Cc1ccc(NC(=O)C2=Cc3cc(-c4ccccc4)ccc3CC2)cc1 | 840 | 
Cc1ccc(-c2ccc3c(c2)C=C(C(=O)Nc2ccc(C[N+]4(C)CCCCC4)cc2)CCO3)cc1 | 43 | 
C[N+](C)(Cc1ccc(NC(=O)C2=Cc3cc(-c4ccc(N5CCCCC5)cc4)ccc3CCC2)cc1)C1CCOCC1 | 2.2 | 
Cc1ccc(-c2ccc3c(c2)C=C(C(=O)Nc2ccc(C[N+](C)(C)C4CCOCC4)cc2)CCC3)cc1 [listing 2 of 2 here] | 1.4 | IC50 [2]: > 10000 nM; EC50 [3]: 1.2 nM; IC50 [4]: 27 nM; IC50 [5]: > 10000 nM; EC50 [6]: 3.7 nM; IC50 [7]: > 10000 nM
Cc1ccc(-c2ccc3c(c2)C=C(C(=O)Nc2ccc(C[N+](C)(C)C4CCC(=O)CC4)cc2)CCO3)cc1 | 4.5 | 
C[N+](C)(Cc1ccc(NC(=O)C2=Cc3cc(-c4ccc(N5CCCC5)cc4)ccc3CCC2)cc1)C1CCOCC1 | 3.8 | 
